The source of these data is ChEMBL document CHEMBL4431307, “Dehydroleucodine, a Sesquiterpene Lactone from Gynoxys verrucosa, Demonstrates Cytotoxic Activity against Human Leukemia Cells” (J Nat Prod, 2016).

Calls of active or inactive are those of the source. No cut-off for these calls is given here.

Data set [1] concerns HL-60. In words: Cytotoxicity against human HL60 cells assessed as decrease in cell viability after 48 hrs […]. The class given is functional. The note with it: HL-60, 48 h, read-out: LD50 (the source's name). The method in brief:
(§1)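 AML cell lines seeded at 0.5 million cells/mL (counted by Trypan Blue exclusion) and exposed to varying concentrations in triplicate for 48 h. Read-out by flow cytometry after annexin V (FITC or PE) and 7-AAD staining, at least 50 000 events per condition; annexin V/7AAD double-negative cells scored viable. Value reported as LD50.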

For data set [2], the system named is THP-1. The data set is described as follows: Cytotoxicity against human THP1 cells assessed as decrease in cell viability after 48 hrs […]. The data set is classed as functional. The note with it: THP-1, 48 h, read-out: LD50 (the source's name). Put shortly:
as §1

The species entered for data set [3] is Homo sapiens. The data set is described as follows: Inhibition of NF-kappaB DNA binding activity in human MOLM13 cells by ELISA. The data set is classed as cell-based. Put shortly:
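p65 DNA-binding ELISA in MOLM-13 cells, with TNFα as positive control, run in triplicate.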

For data set [4], the species on record is Homo sapiens. In words: Inhibition of NF-kappaB p65 phosphorylation in human MOLM13 cells at 5 to 20 uM after 6 hrs by Western blot analysis. The data set is classed as cell-based. The method in brief: (§2)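 MOLM-13 cells at 0.5 million/mL were treated 6 h and lysed on ice for 30 min in Tris pH 7.5/NaCl/Triton/SDS buffer with phosphatase and protease inhibitors. Lysates were run on 10% SDS-PAGE and blotted to PVDF. Membranes were probed separately for phospho-p65 and total p65 at 4 °C overnight, detected with IRDye secondaries by infrared imaging, with total p65 as loading control.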
On the technique in general: Immunoblotting shows a protein as a band on a membrane.

For data set [5], the species on record is Homo sapiens. In words: Inhibition of NF-kappaB in human MOLM13 cells assessed as MYB gene expression at 10 to 20 uM after 6 hrs by Western blot analysis. The class given is cell-based.
In data set [6] the test system is Kasumi 1. The data set is described as follows: Cytotoxicity against human Kasumi-1 cells assessed as decrease in cell viability after 48 hrs by […]. The data set is classed as functional. The note with it: Kasumi 1, 48 h, read-out: LD50 (the source's name). Put shortly: as §1
Data set [7] concerns TUR. In words: Cytotoxicity against human TUR cells assessed as decrease in cell viability after 48 hrs […]. The data set is classed as functional. Particulars: read-out: LD50 (the source's name). The method in brief:
as §1

For data set [8], the species on record is Homo sapiens. In words: Inhibition of NF-kappaB in human MOLM13 cells assessed as CDK6 gene expression at 10 to 20 uM after 6 hrs by Western blot analysis. The class given is cell-based.
Data set [9] concerns MOLM-13. The data set is described as follows: Effect on total NF-kappaB p65 level in human MOLM13 cells at 5 to 20 uM after 6 hrs by Western blot analysis. The class given is cell-based. Particulars: molm-13, 6 h. The method in brief: as §2
Data set [10] deals with KG-1. The data set is described as follows: Cytotoxicity against human KG1 cells assessed as decrease in cell viability after 48 hrs […]. The class given is functional. Particulars: KG-1, 48 h, read-out: LD50 (the source's name). The method in brief:
as §1

The test system of data set [11] is MOLM-13. The data set is described as follows: Downregulation of NF-kappaB1A transcription in human MOLM13 cells at 20 uM after 6 hrs by qRT-PCR analysis. The data set is classed as functional, cell-based. The method in brief:
(§3)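 MOLM-13 cells at 0.5 million/mL were treated 6 h with 20 μM compound, then total RNA was extracted. One-step TaqMan RT-qPCR was run: RT 48 °C 15 min, then 95 °C 10 min, then 40 cycles of 95 °C 15 s and 60 °C 1 min. Singleplex reactions were in triplicate, with fold change by the 2^-ΔΔCt method.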

The subject of data set [12] is MV4-11. The data set is described as follows: Cytotoxicity against human MV4-11 cells assessed as decrease in cell viability after 48 hrs […]. Particulars: MV4-11, 48 h, read-out: LD50 (the source's name). The class given is functional. The method in brief: as §1
The test system of data set [13] is U-937. The data set is described as follows: Cytotoxicity against human U937 cells assessed as decrease in cell viability after 48 hrs […]. The class given is functional. The note with it: U-937, 48 h, read-out: LD50 (the source's name). The method in brief: as §1
In data set [14] the test system is MOLM-13. In words: Upregulation of HSPA1A in human MOLM13 cells at 20 uM after 6 hrs by qRT-PCR analysis. The class given is functional, cell-based. The method in brief:
as §3
(In general: In qPCR the cycle at which signal appears reflects the starting amount.)

Data set [15] deals with MOLM-13. In words: Upregulation of heme oxygenase 1 in human MOLM13 cells at 20 uM after 6 hrs by qRT-PCR analysis. The class given is functional, cell-based. The method in brief: as §3
The test system of data set [16] is MOLM-13. The data set is described as follows: Cytotoxicity against human MOLM13 cells assessed as decrease in cell viability after 48 hrs […]. The class given is functional. Particulars: MOLM-13, 48 h, read-out: LD50 (the source's name). Put shortly:
as §1

Data set [17] concerns HL-60. In words: Cytotoxicity against human HL60 cells assessed as decrease in cell viability at 20 uM after 48 hrs by annexin V-FITC/7-AAD staining based flow cytometry relative to control. The data set is classed as functional. The method in brief:
(§4)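 AML cell lines kept at 0.5 million cells/mL and treated in triplicate for 48 h. Cells were stained with annexin V (FITC or PE) plus 7-AAD, and at least 50 000 events were recorded per condition by flow cytometry. Annexin V-/7-AAD- cells were scored viable, with viability taken relative to untreated control.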

The subject of data set [18] is KG-1. The data set is described as follows: Cytotoxicity against human KG1 cells assessed as decrease in cell viability at 20 uM after 48 hrs by annexin V-FITC/7-AAD staining based flow cytometry relative to control. The data set is classed as functional. The method in brief: as §4
(A flow cytometer gives signals particle by particle.)

Data set [19] deals with PBMC. In words: Cytotoxicity against human peripheral blood mononuclear cells assessed as decrease in cell viability at 20 uM after 48 hrs by annexin V-FITC/7-AAD staining based flow cytometry relative to control. The method in brief:
(§5)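 Bone marrow and peripheral blood mononuclear cells from healthy donors were isolated by Ficoll density gradient. They were held 1 h in serum-free medium with rhFLT-3 ligand 50 ng/mL, rhSCF 50 ng/mL, rhIL-3 20 ng/mL and rhIL-6 20 ng/mL before drug. Treatment ran 48 h, and viability was read by annexin V/7-AAD flow cytometry relative to untreated control.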

A further data set has as its system HeLa S3. The data set is described as follows: Cytotoxicity against human HeLaS3 cells assessed as decrease in cell viability after 72 to 96 hrs by MTT assay. The class given is functional, cell-based.
The test system of the next data set is Leukemia cell. The data set is described as follows: Cytotoxicity against primary leukemia cells isolated from human AML patient assessed as cell death after 48 hrs by […]. The data set is classed as functional. The note with it: read-out: LD50 (the source's name).
Data set [20] concerns MOLM-13. The data set is described as follows: Cytotoxicity against human MOLM13 cells assessed as decrease in cell viability at 20 uM after 48 hrs by annexin V-FITC/7-AAD staining based flow cytometry relative to control. The data set is classed as functional. The method in brief: as §4
In the next data set the test system is KB. The data set is described as follows: Cytotoxicity against human KB cells assessed as decrease in cell viability after 72 hrs by MTT assay. The data set is classed as functional, cell-based.
The next data set has as its system MCF7. The data set is described as follows: Cytotoxicity against human MCF7 cells assessed as decrease in cell viability after 72 to 96 hrs by MTT assay. The data set is classed as functional, cell-based.
Data set [21] deals with TUR. In words: Cytotoxicity against human TUR cells assessed as decrease in cell viability at 20 uM after 48 hrs by annexin V-FITC/7-AAD staining based flow cytometry relative to control. The data set is classed as functional. Put shortly:
as §4

Data set [22] concerns Bone marrow cell. In words: Cytotoxicity against human bone marrow cells assessed as decrease in cell viability at 20 uM after 48 hrs by annexin V-FITC/7-AAD staining based flow cytometry relative to control. The method in brief:
as §5

For data set [23], the system named is Kasumi 1. The data set is described as follows: Cytotoxicity against human Kasumi-1 cells assessed as decrease in cell viability at 20 uM after 48 hrs by annexin V-FITC/7-AAD staining based flow cytometry relative to control. The class given is functional. The method in brief: as §4
Data set [24] has as its system U-937. The data set is described as follows: Cytotoxicity against human U937 cells assessed as decrease in cell viability at 20 uM after 48 hrs by annexin V-FITC/7-AAD staining based flow cytometry relative to control. The class given is functional. Put shortly: as §4
In data set [25] the test system is MV4-11. The data set is described as follows: Cytotoxicity against human MV4-11 cells assessed as decrease in cell viability at 20 uM after 48 hrs by annexin V-FITC/7-AAD staining based flow cytometry relative to control. The data set is classed as functional. Put shortly: as §4
Data set [26] relates to THP-1. The data set is described as follows: Cytotoxicity against human THP1 cells assessed as decrease in cell viability at 20 uM after 48 hrs by annexin V-FITC/7-AAD staining based flow cytometry relative to control. The data set is classed as functional. Put shortly: as §4
Data set [27] concerns Bone marrow cell. In words: Cytotoxicity against human bone marrow cells assessed as decrease in cell viability at 50 uM after 48 hrs by annexin V-FITC/7-AAD staining based flow cytometry relative to control. The method in brief: as §5
Data set [28] has as its system PBMC. The data set is described as follows: Cytotoxicity against human peripheral blood mononuclear cells assessed as decrease in cell viability at 50 uM after 48 hrs by annexin V-FITC/7-AAD staining based flow cytometry relative to control. The method in brief:
as §5

What is called IC50 is the concentration that inhibits the measured activity by half.

Take `C=C1C(=O)O[C@@H]2[C@@H]1CC/C(C)=C/CC[C@]1(C)O[C@H]21`: the CC50 in the data set with HL-60 [1] was 13.9 µM; in the data set on THP-1 [2] it was > 20 µM; with Kasumi 1 [6] it was 3.6 µM; with TUR [7], 7.4 µM; with KG-1 [10], > 20 µM; in the data set on MV4-11 [12], 8.6 µM. The CC50 worked out at 8.4 µM in the data set on U-937 [13] and 3.4 µM with MOLM-13 [16]. Also, the inhibition result in the data set filed under Homo sapiens [3], in the data set listed under Homo sapiens [4], in the data set filed under Homo sapiens [5] and in the data set listed under Homo sapiens [8] was “Active” each time. In addition, the Activity result with MOLM-13 [9] is recorded as “Non-Toxic”. The outcome in the data set on MOLM-13 [11], with MOLM-13 [14] and in the data set on MOLM-13 [15] was Active.

As for `C=C1C(=O)O[C@@H]2[C@H]3C(C)=CC(=O)C3=C(C)CC[C@@H]12` [DEHYDROLEUCODIN], the CC50 with HL-60 [1] turned out to be 14.1 µM; in the data set with THP-1 [2] it was 16.8 µM; with Leukemia cell it was 9.4 µM; in the data set with Kasumi 1 [6], 12.9 µM; with TUR [7], 12.2 µM; in the data set with KG-1 [10], 18.7 µM. In addition, the CC50 with MV4-11 [12] is 5 µM; with U-937 [13] it was 18.9 µM; in the data set on MOLM-13 [16], 12.6 µM. The result in the data set on HL-60 [17], in the data set on KG-1 [18], in the data set with MOLM-13 [20], in the data set with MOLM-13 [11], with TUR [21] and in the data set with Kasumi 1 [23] was Active. Moreover, the outcome with U-937 [24], with MV4-11 [25], in the data set on THP-1 [26], in the data set on MOLM-13 [14] and with MOLM-13 [15] was Active. The Activity entry in the data set on PBMC [19], in the data set with MOLM-13 [9] and in the data set on Bone marrow cell [22] was “Non-Toxic” in each case. Moreover, the results for the IC50 in the data set on HeLa S3, in the data set on KB and in the data set on MCF7 were 10 µM, 5.3 µM and 5 µM, respectively. In addition, the inhibition entry in the data set filed under Homo sapiens [3], in the data set listed under Homo sapiens [4], in the data set listed under Homo sapiens [5] and in the data set listed under Homo sapiens [8] was “Active” each time.

As to `CC1=CC(=O)C2=C(C)CC[C@@H]3[C@H](OC(=O)[C@H]3C)[C@@H]12` [DESACETOXYMATRICARIN], the CC50 with HL-60 [1], in the data set with THP-1 [2], in the data set with Kasumi 1 [6], in the data set with TUR [7], with KG-1 [10] and in the data set with MV4-11 [12] was > 20 µM each time. The CC50 in the data set with U-937 [13] and with MOLM-13 [16] was > 20 µM in each case. Further, the inhibition entry in the data set listed under Homo sapiens [3] was “inactive”. Also, the Activity entry in the data set on Bone marrow cell [27] and in the data set on PBMC [28] was “Non-Toxic” throughout. In addition, the outcome in the data set with MOLM-13 [11], with MOLM-13 [14] and with MOLM-13 [15] was Active.
